Results on 72 compounds are retold here after ChEMBL document CHEMBL4513216, “Probing the Open Global Health Chemical Diversity Library for Multistage-Active Starting Points for Next-Generation Antimalarials” (ACS Infect Dis, 2020).

Molecules are shown by their SMILES.

The data set can be described thus: Toxicity liver stage against HepG2, at 10uM. It is filed as cell-based. The arrangement: test concentration 10 uM, cell line HepG2-A16-CD81EGFP. Particulars: human, HepG2-A16-CD81EGFP cells; read-out: INHIBITION
The method in brief: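 Uninfected HepG2-A16-CD81EGFP cells, 3 × 10^3 per well, 1536-well, plated on prespotted compound at 10 μM final, parasite-free screening media added to match infected plates; puromycin 10 μM positive, DMSO 0.5% negative; run in parallel with 48 h PbLuc assay at 37 °C, 5% CO2; viability by CellTiter-Glo luminescence, normalized to controls.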

As for `COc1cccc(CC2(CO)CCCN(c3nccs3)C2)c1` (configuration not stated), the cytotoxicity at 10 µM is -4.59%.

Consider `CCN(CC)S(=O)(=O)CC(=O)Nc1ccsc1`, for which the cytotoxicity at 10 µM was -2.77%. The same measure for `Cc1cn(Cc2ccc(F)cc2)nc1N`: -8.99%; for `CC(C(=O)N1CCCN(Cc2cnn(C)c2)CC1)n1ccnc1` (configuration not stated): -13.8%. In the case of `CC(C)C(Nc1nc(C(F)(F)F)nc2ccccc12)C(=O)O` (configuration not stated), the cytotoxicity at 10 µM was -1.98%. The same measure for `Cc1cc(C(=O)N2CCCC2c2nc(C)cc(O)n2)on1` (configuration not stated): -15.2%; for `CN(Cc1cnn(C)c1)C(=O)C1COc2ccccc2C1` (configuration not stated): 0.583%. With `Cc1cccc(CN2CCc3ncnc(C)c3CC2)n1`, the cytotoxicity at 10 µM is -17.4%. Then `Cc1ccc(-c2nnc(NC(=O)c3ccn(C)c(=O)c3)[nH]2)s1`, with -1.15%.

Consider `CN(C)CC(=O)N1Cc2nc(C(=O)NCc3ccncc3)oc2C1`, for which the cytotoxicity at 10 µM was -8.58%. Regarding `Cc1c(C(=O)OCC2CC(=O)N(c3ccccc3)C2)cnn1C(C)C` (configuration not stated), the cytotoxicity at 10 µM is -3.52%. Turning to `CC(C)CN1CCC(NC(=O)N(C)Cc2csc3ccccc23)CC1`, the cytotoxicity at 10 µM was -52.9%. Then `Cn1ccnc1CCNC(=O)C1CCCN(Cc2cccc(F)c2)C1` (configuration not stated), with -6.87%; and `COCC1(CNC(=O)[C@@]23CNC[C@@H]2CN(C2CCCC2)C3)CC1`, with -11.9%. Then `CCn1nccc1CNc1[nH]cnc2nncc1-2`, with 3.15%; and `CC(c1ccco1)n1cc(-c2cc(CN3CCCC3)cs2)nn1` (configuration not stated), with -23.6%; and `CC(C)C1Nc2ccccc2C(=O)N1CC(=O)Nc1nc2c(s1)CCC2` (configuration not stated), with 2.31%.

For the compound `CC(C)CCNc1nc(C(=O)NC2CC2)cs1`, the cytotoxicity at 10 µM amounted to 0.461%. Then `CC(C)N(C)Cc1cnc2n1CCN(C(=O)Cc1ccccn1)C2`, with -0.405%; and `Cc1nc([C@@H]2C[C@@H]3CCN(C(=O)Cc4cccs4)C[C@H]3O2)no1`, with 3.27%; and `COCCc1noc(-c2ccc(=O)[nH]c2)n1`, with -3.61%. The same measure for `CNC(=O)c1cnc2n1CCN(Cc1cccnc1OC)C2`: 8.91%; for `Cc1cn2c(n1)CCC(NC(=O)c1cc(Br)cn1C)C2` (configuration not stated): 3.18%. The same measure for `Cc1cccc(CN2Cc3nccn3CC(CN3CCOCC3)C2)c1` (configuration not stated): -75.2%. For the compound `CCc1cc(NCCCc2nc(C)no2)nc(-c2ccncc2)n1`, the cytotoxicity at 10 µM came to 2.63%. The same measure for `Cc1nc(C(C)C)sc1C(C)N(C)C(=O)c1ccc(=O)n(C)c1` (configuration not stated): 1.46%. Then `CCOc1c(C(N)=O)cn(C)c1-c1nc2cc(NC(C)=O)ccc2n1C`, with -46.9%; and `CO[C@H]1C(=O)N(C)C2(CCNCC2)[C@@H]1C(=O)Nc1ccccc1`, with 6.17%; and `CCOC1COC2(CCN(Cc3ccc(C)c(C)c3)CC2)C1` (configuration not stated), with -11.2%. Then `CC(C)C(C(=O)N1CCCN(c2cccnn2)CC1)n1cncn1` (configuration not stated), with -20.7%. Regarding `COc1ccc(-c2n[nH]cc2CN(C)CCCN2CCOCC2)c(F)c1`, the cytotoxicity at 10 µM is -2.26%. Take `CN(CCc1cn[nH]c1)C(=O)C(c1ccc(F)cc1)N(C)C` (configuration not stated): the cytotoxicity at 10 µM was -19.5%. The same measure for `CCOCC1CN(C(=O)Cc2cccs2)Cc2ccnn2C1` (configuration not stated): -78.7%; for `c1ccc(Cc2noc(CN3CCc4c(ncn4C4CC4)C3)n2)cc1`: 2.1%; for `CCN(Cc1cccc2c1OCO2)C(=O)Nc1cn[nH]c1`: -17.2%. Then `C/C=C(\C)CN1CCC2(CCC(=O)N2OCc2ccccc2F)CC1`, with 5.24%; and `CCN(CC)C(=O)c1ccc(NC(=O)CNc2ccc(Br)cc2F)cc1`, with 4.52%.

Turning to `C1CC(CN2CCOCC3(CCN(C4CCOCC4)C3)C2)CCO1` (configuration not stated), the cytotoxicity at 10 µM is -3.37%. The same measure for `CN1CCCN(C(=O)c2cc(-c3cc[nH]n3)n3ccccc23)CC1`: 11%. As to `Cc1cnc(CCNC(=O)NCCOc2ncccc2Cl)s1`, the cytotoxicity at 10 µM was determined as 9.18%. The same measure for `Cc1nc(C)c(CN2CCC(N(C)Cc3noc(C4CC4)n3)C2)s1` (configuration not stated): -20%; for `Cc1ccc([C@@H]2CN(S(=O)(=O)N3CCC(C)CC3)C[C@H]2N(C)C)cc1`: -3.59%. The same measure for `O=C1CC(c2ccc3c(c2)OCO3)c2c(n3ccsc3nc2=O)N1` (configuration not stated): 8.38%; for `Cc1nnn2c1COCC(CNC(=O)c1ccc[nH]1)C2` (configuration not stated): 2.7%. Then `COCCOc1ccnc(-c2noc([C@@H]3CCCN3C(C)C)n2)c1`, with -12.7%. Consider `Cc1noc(C)c1CN(C)C(=O)NC1CCN(c2ncccn2)CC1`, for which the cytotoxicity at 10 µM is -19.1%. The same measure for `CNC(=O)Cc1ccccc1NC(=O)C1CCN(C2CCCCC2)C1` (configuration not stated): -0.355%. For the compound `COc1ccc(OC)c(CNCc2c(C(C)C)nn(C)c2N(C)C)c1`, the cytotoxicity at 10 µM was -5.89%. Consider `CC(Oc1ccccc1)C(=O)N1CCCN(Cc2cscn2)CC1` (configuration not stated), for which the cytotoxicity at 10 µM is -3.92%. The same measure for `CC(C)CCN1Cc2c(C(=O)N3CCCC3)nn(C)c2C1`: -0.173%. For `CCN(CC(=O)Nc1cc(Cl)ccc1C)C(=O)c1cnccn1`, the cytotoxicity at 10 µM was -0.12%. As for `CCCc1n[nH]c(C2CN(C(=O)c3ccc[nH]3)CCO2)n1` (configuration not stated), the cytotoxicity at 10 µM is -9.29%.

With `CN(Cc1cccnc1)C1CC2(CCN(C(=O)c3ccnnc3)CC2)C1`, the cytotoxicity at 10 µM came out at 5.41%. The same measure for `CN(CCOc1ccccc1Cl)S(=O)(=O)N1CCOCC1`: -3.51%. The same measure for `O=C(c1ccc(N2CCCC2)nc1)N1CCCC(n2cncn2)C1` (configuration not stated): -5.22%. As for `O=C(c1cn(CCN2CCCCC2)nn1)N1CCSCC1`, the cytotoxicity at 10 µM turned out to be 2.34%.

Consider `CSCC[C@@H](CO)NC(=O)c1sc(-c2ccccc2Cl)nc1C`, for which the cytotoxicity at 10 µM stood at 14.3%. The same measure for `Cc1ccc(CNc2ccn(CCc3ccncc3)n2)s1`: 21.8%; for `CCC(=O)Nc1ccc2c(c1)CN(C(=O)c1ccco1)CC2`: 5.84%; for `NC(=O)Cn1c(CO)cnc1SCc1ccccc1Cl`: 0.252%. Then `Cc1noc(C)c1CN1CCC2(CC1)C(c1cnn(C)c1)CC(=O)N2C` (configuration not stated), with -106%. Then `CC(C)COc1cncc(N2CCCC(CC(N)=O)C2)n1` (configuration not stated), with -1.67%. In the case of `Cc1nc[nH]c1CN1CCCC12CCN(c1ccccn1)CC2`, the cytotoxicity at 10 µM was 4.55%. Then `CCn1cc(-n2cc3nc(N4CCOCC4)[nH]cc-3c2=O)cn1`, with 3.43%; and `CN(C)[C@H]1CCCCN(Cc2cnc(NCc3ccccc3)nc2)C1`, with 0.166%; and `O=C(CN1CCCC1=O)NCc1cccnc1Oc1ccc(F)c(F)c1`, with 1.87%. Then `Fc1cccc(C(NCc2ncc[nH]2)c2ccccc2)c1` (configuration not stated), with 1.35%; and `COC(=O)NCC1CCC2(CCNCC2)O1` (configuration not stated), with 1.82%; and `O=C(NCC1CC1)[C@H]1C[C@H]2OCC[C@H]2N(Cc2ccsc2)C1`, with 2.47%. Then `COCCCC1CCCCN1Cc1cc(F)ccc1-n1cccn1` (configuration not stated), with -3.13%; and `CC(C)n1ncc2c1NC(=O)C(C#N)C21CCCC1` (configuration not stated), with -4.1%. Turning to `Cc1cnn(CC2CCCN2CC(=O)Nc2cc(C)no2)c1` (configuration not stated), the cytotoxicity at 10 µM was determined as 2.27%.
